In PubChem BioAssay AID624165 (Southern Research Specialized Biocontainment Screening …, 2012):
Active and inactive are the calls of the source.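 How the source made its calls: active means inhibition of 30% or more at any tested concentration; inactive means the rest.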

These molecules were tested on Plasmodium falciparum M18 aspartyl aminopeptidase (PfM18AAP) (assay: inhibition of P. falciparum M18 aspartyl aminopeptidase – biochemical, QFRET, H-Glu-NHMec substrate, set 3, selectivity assay for PFM1AAP inhibitor project, dose response (AID 624165)). Conditions: Recombinant PfM18AAP, H-Glu-NHMec fluorogenic cleavage; series mostly up to 100 µM.
How it was run: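 Benchmarks: no-enzyme background wells / Test system: purified recombinant PfM18AAP, M18 aspartyl aminopeptidase of Plasmodium falciparum / Quantity: enzyme 5 µg/mL / Schedule: enzyme reaction 90 min at room temperature / Repeats: each compound tested in triplicate / Compound dosing: 10-point twofold dilution series, 100 down to 0.2 µM / Detection: fluorescence, excitation 370 nm, emission 460 nm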

outcome, inactive:
O=C(NCc1ccccc1F)C1CCN(S(=O)(=O)c2sccc2Br)CC1
O=C(NCc1cccc(F)c1)C1CCN(S(=O)(=O)c2ccc(Cl)s2)CC1
O=C(NCc1cccc(F)c1)C1CCN(S(=O)(=O)c2ccc(Br)s2)CC1
O=C(NCCc1ccc2c(c1)OCO2)C1CCN(S(=O)(=O)c2sccc2Br)CC1
O=C(NCc1cccc(F)c1)C1CCN(S(=O)(=O)c2cc(Br)c(Br)s2)CC1
O=C(NCc1ccc2c(c1)OCO2)C1CCN(S(=O)(=O)c2ccc(Br)cc2)CC1
O=C(NCc1cccc(F)c1)C1CCN(S(=O)(=O)c2sccc2Br)CC1
O=C(NCCc1ccc2c(c1)OCO2)C1CCN(S(=O)(=O)c2ccc(Br)cc2)CC1
O=C(NCc1ccc2c(c1)OCO2)C1CCN(S(=O)(=O)c2ccc(Cl)s2)CC1
O=C(Nc1ccc2c(c1)OCO2)C1CCN(S(=O)(=O)c2cc(Br)c(Br)s2)CC1
O=C(NCc1ccc(F)cc1)C1CCN(S(=O)(=O)c2sccc2Br)CC1
O=C(NCc1ccc(F)cc1)C1CCN(S(=O)(=O)c2ccc(Br)s2)CC1
O=C(Nc1ccc2c(c1)OCO2)C1CCN(S(=O)(=O)c2sccc2Br)CC1
O=C(NCc1ccc2c(c1)OCO2)C1CCN(S(=O)(=O)c2sccc2Br)CC1
